Active and inactive are the calls of the source. The rule behind the calls is not given here.
How the values were obtained:
Type in all cases: cell-based
[1] = target: T1, Tubulin (Homo sapiens) (UniProt P68371+Q9H4B7+P0DPH7+P68366+Q13509+Q71U36+P04350+Q3ZCM7+P07437+P68363+Q9BQE3+Q6PEY2+Q13885+Q9BVA1+Q9BUF5); test: Induction of microtubule aggregation in human KB-VIN cells assessed as polymerized fraction at 1 uM measured after 16 hrs by SDS-PAGE analysis (reference value: 34%)
Procedure, shortened: (§1)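 KB-Vin or KB-7D cells treated 16 h, then lysed 5 min at 37 °C in the dark in hypotonic buffer (1% NP-40, 1 mmol/L MgCl2, 2 mmol/L EGTA, 50 mmol/L Tris-HCl pH 6.8, protease inhibitors). Spun 13000 rpm, 10 min, room temperature. Soluble supernatant and resuspended polymerized pellet run on SDS-PAGE.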

[2] = target: T1, Tubulin (Homo sapiens); test: Induction of microtubule aggregation in human KB-VIN cells assessed as polymerized fraction at 0.01 uM measured after 16 hrs by SDS-PAGE analysis (reference value: 34%); procedure, shortened: as §1
[3] = target: T1, Tubulin (Homo sapiens); test: Induction of microtubule aggregation in human KB7D cells at 1 uM measured after 24 hrs by DAPI staining based deconvolution fluorescence microscopic analysis
Procedure, shortened: (§2)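 Cells on glass coverslips treated 24 h, fixed in 4% paraformaldehyde for 15 min, and permeabilized with 0.5% Triton X-100. Blocked in PBS/2% BSA, stained with anti-beta-tubulin (1:250) and Alexa 488 anti-mouse (1:250), and mounted with DAPI. Imaged by wide-field deconvolution microscopy.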

[4] = target: T1, Tubulin (Homo sapiens); test: Induction of microtubule aggregation in human KB-VIN cells assessed as polymerized fraction at 0.1 uM measured after 16 hrs by SDS-PAGE analysis (reference value: 34%); procedure, shortened: as §1
[5] = target: T1, Tubulin (Homo sapiens); test: Induction of microtubule aggregation in human KB-VIN cells at 1 uM measured after 24 hrs by DAPI staining based deconvolution fluorescence microscopic analysis; procedure, shortened: as §2
[6] = target: T1, Tubulin (Homo sapiens); test: Induction of microtubule aggregation in human KB7D cells assessed as polymerized fraction at 0.01 uM measured after 16 hrs by SDS-PAGE analysis (reference value: 34%); procedure, shortened: as §1
[7] = target: T1, Tubulin (Homo sapiens); test: Induction of microtubule aggregation in human KB7D cells assessed as polymerized fraction at 1 uM measured after 16 hrs by SDS-PAGE analysis (reference value: 34%); procedure, shortened: as §1
[8] = target: T1, Tubulin (Homo sapiens); test: Induction of microtubule aggregation in human KB7D cells assessed as polymerized fraction at 0.1 uM measured after 16 hrs by SDS-PAGE analysis (reference value: 34%); procedure, shortened: as §1

- Activity [1]: 46.1%
- Activity [2]: 41.1%
- Activity [3]: Active
- Activity [4]: 45.9%
- Activity [5]: Active
- Activity [6]: 45.9%
- Activity [7]: 61.5%
- Activity [8]: 59.7%
Compound: CC(=O)O[C@H]1C(=O)[C@@]2(C)[C@H]([C@H](OC(=O)c3ccccc3)[C@]3(O)C[C@H](OC(=O)[C@H](O)[C@@H](NC(=O)c4ccccc4)c4ccccc4)C(C)=C1C3(C)C)[C@]1(OC(C)=O)CO[C@@H]1C[C@@H]2O

Reference: ChEMBL document CHEMBL4680226, “Design, synthesis, and evaluation of N-phenyl-4-(2-phenylsulfonamido)-benzamides as microtubule-targeting agents in drug-resistant cancer cells, displaying HDAC inhibitory response” (Eur J Med Chem, 2020)
